# Measurements published in ChEMBL document CHEMBL3098117, “Identification and optimization of an aminoalcohol-carbazole series with antimalarial properties” (ACS Med Chem Lett, 2013).
# Calls of active or inactive are those of the source. The calls are words filed in the database; no cut-off is given here.
# Experiments:
# [1] = Genotoxicity in micronucleus (unknown origin) under metabolic conditions; assay type: ADME
# [2] = tested on: Plasmodium berghei; assay: Antimalarial activity against Plasmodium berghei ANKA expressing GFP infected in NMRI mouse assessed as increase in mouse survival at 30 mg/kg/day, po qd for 4 days measured at 24 hrs after last dose; assay type: functional, organism-based
# In short: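 P. berghei-infected mice dosed orally once daily on days 0–3, first dose 4 h postinfection, at 3, 10, 30 and 100 mg/kg/day. Red blood cell parasitemia and plasma exposure measured on day 4, 24 h after last dose; ED50 derived from dose-response; survival then monitored for 26 further days as mean survival days.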
# [3] = AUC in NMRI mouse at 1 mg/kg, iv and 5 mg/kg, po by LC-MS/MS analysis; assay type: ADME, organism-based; conditions: plasma
# [4] = Cmax in NMRI mouse at 1 mg/kg, iv and 5 mg/kg, po by LC-MS/MS analysis; assay type: ADME, organism-based; conditions: in vivo
# [5] = Oral bioavailability in NMRI mouse at 5 mg/kg by LC-MS/MS analysis; assay type: ADME, organism-based; conditions: in vivo
# [6] = tested on: Plasmodium falciparum; assay: Antimalarial activity against chloroquine, pyrimethamine, sulfadoxine and quinine-resistant Plasmodium falciparum W2; assay type: functional, organism-based
# [7] = tested on: Plasmodium falciparum; assay: Antimalarial activity against chloroquine and pyrimethamine-resistant Plasmodium falciparum K1; assay type: functional, organism-based
# In short: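 P. falciparum cultured with test drug in human red blood cells for 3 days. Growth read out as hypoxanthine incorporation.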
# [8] = target: T1, Cytochrome P450 2C8 (Homo sapiens, UniProt P10632); assay: Inhibition of human recombinant CYP2C8 expressed in baculovirus-infected insect cells preincubated for 15 mins followed by substrate addition measured after 30 mins by luminescence assay; assay type: ADME; conditions: recombinant enzyme, 0.5 h
# T1 sequence (P10632 whole entry): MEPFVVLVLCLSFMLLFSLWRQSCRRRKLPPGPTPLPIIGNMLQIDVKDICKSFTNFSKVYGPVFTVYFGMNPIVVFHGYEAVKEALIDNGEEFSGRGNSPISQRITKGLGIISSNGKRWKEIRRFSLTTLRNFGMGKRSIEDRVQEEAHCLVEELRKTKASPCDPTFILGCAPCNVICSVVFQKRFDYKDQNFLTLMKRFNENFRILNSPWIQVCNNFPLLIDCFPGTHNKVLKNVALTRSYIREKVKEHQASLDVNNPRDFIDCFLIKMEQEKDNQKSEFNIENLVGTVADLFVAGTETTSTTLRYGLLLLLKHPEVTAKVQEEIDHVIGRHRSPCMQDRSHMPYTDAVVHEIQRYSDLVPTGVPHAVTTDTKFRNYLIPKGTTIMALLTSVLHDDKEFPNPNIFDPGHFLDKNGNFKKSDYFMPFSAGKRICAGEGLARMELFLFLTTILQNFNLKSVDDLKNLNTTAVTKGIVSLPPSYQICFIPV
# [9] = target: T2, Cytochrome P450 2B6 (Homo sapiens, UniProt P20813); assay: Inhibition of human recombinant CYP2B6 expressed in baculovirus-infected insect cells preincubated for 15 mins followed by substrate addition measured after 30 mins by luminescence assay; assay type: ADME; conditions: recombinant enzyme, 0.5 h
# T2 sequence (P20813 whole entry): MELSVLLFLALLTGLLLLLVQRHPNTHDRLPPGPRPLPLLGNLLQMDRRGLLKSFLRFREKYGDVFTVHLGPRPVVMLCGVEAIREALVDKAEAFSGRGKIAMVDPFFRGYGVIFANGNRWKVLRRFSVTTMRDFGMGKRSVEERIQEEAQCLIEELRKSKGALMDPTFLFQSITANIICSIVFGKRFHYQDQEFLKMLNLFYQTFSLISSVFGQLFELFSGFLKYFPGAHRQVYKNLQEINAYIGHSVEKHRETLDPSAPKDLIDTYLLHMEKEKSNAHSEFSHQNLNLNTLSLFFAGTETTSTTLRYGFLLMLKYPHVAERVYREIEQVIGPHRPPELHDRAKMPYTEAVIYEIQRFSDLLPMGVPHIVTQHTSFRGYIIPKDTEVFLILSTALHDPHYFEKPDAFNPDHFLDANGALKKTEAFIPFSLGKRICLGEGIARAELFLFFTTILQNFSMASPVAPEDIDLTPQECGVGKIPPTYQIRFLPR
# [10] = target: T3, Potassium/sodium hyperpolarization-activated cyclic nucleotide-gated channel 4 (Homo sapiens) (UniProt Q9Y3Q4); assay: Inhibition of human HCN4 channel
# T3 sequence (whole entry): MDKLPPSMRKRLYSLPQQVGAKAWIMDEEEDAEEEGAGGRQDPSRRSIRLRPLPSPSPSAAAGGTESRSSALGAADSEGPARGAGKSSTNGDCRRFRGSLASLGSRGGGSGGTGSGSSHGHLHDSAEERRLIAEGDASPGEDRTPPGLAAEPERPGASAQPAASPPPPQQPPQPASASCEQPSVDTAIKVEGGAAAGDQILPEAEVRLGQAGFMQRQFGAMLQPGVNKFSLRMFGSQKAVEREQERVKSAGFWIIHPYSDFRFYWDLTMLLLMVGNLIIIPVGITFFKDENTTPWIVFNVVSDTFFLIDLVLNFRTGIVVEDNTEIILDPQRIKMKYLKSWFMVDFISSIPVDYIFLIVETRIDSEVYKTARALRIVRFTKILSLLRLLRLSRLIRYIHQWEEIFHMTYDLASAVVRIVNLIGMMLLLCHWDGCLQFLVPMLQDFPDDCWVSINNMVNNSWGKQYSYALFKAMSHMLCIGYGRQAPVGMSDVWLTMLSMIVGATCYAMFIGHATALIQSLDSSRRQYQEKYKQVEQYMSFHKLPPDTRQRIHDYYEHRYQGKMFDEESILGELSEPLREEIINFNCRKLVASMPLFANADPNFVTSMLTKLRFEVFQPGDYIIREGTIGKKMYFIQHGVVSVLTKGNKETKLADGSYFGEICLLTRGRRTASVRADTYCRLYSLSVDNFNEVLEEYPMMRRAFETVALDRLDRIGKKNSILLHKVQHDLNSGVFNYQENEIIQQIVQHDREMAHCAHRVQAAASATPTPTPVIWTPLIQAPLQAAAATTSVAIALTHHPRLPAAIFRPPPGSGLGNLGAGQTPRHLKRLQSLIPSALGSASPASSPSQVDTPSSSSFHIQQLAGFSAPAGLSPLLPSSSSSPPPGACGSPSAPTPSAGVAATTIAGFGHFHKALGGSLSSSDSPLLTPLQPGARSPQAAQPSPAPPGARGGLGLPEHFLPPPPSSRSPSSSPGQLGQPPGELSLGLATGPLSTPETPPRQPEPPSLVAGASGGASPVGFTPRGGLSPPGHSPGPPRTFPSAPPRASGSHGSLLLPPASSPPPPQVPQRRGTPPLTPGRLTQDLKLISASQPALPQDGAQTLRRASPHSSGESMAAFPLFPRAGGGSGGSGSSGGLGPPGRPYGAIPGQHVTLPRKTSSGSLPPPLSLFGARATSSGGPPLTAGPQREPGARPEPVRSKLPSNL
compound,measurement,setting,value
OC(CNC1CCCCC1)Cn1c2ccc(Br)cc2c2cc(Br)ccc21 (racemic),Activity,[1],Non-toxic
same,Activity,[2],Active
same,AUC,[3],3750 ng·h/mL
same,Cmax,[4],158 ng/mL
same,bioavailability,[5],50%
same,Activity,[6],Active
same,Activity,[7],Active
same,inhibition (INH),[8],Active
same,inhibition (INH),[9],Active
same,inhibition,[10],inactive
